Experimental data from ChEMBL document CHEMBL1139226, “Partial retro-inverso, retro, and inverso modifications of hydrazide linked bifunctional peptides for opioid and cholecystokinin (CCK) receptors” (J Med Chem, 2007).

What was measured:
[1] = molecular target: T1, Delta-type opioid receptor (Homo sapiens, UniProt P41143); test: Activity at human delta opioid receptor expressed in CHO cells by [35S]GTP-gamma-S binding assay; type: functional, cell-based; conditions: for Log IC50: cho
How it was run: (§1)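 Receptors expressed in CHO cells; agonist-stimulated GTP-γ-S binding reported as net total bound/basal binding × 100. Log EC50 from nonlinear regression of at least two independent experiments.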

[2] = molecular target: Mu-type opioid receptor (Rattus norvegicus) (UniProt P33535); test: (§2) Activity at rat mu opioid receptor expressed in CHO cells by [35S]GTPgammaS binding assay; type: functional, cell-based; how it was run: as §1
[3] = molecular target: Delta-type opioid receptor (Mus musculus, UniProt P32300); test: Activity at delta opioid receptor in ICR mouse by MVD assay; type: functional, tissue-based
How it was run: (§3)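 Electrically stimulated isolated tissue; value is concentration giving 50% inhibition of muscle contraction.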

[4] = molecular target: Mu-type opioid receptor (Cavia porcellus, UniProt P97266); test: Activity at mu opioid receptor assessed as contraction of electrically-stimulated Hartley guinea pig ileum; type: functional, tissue-based; how it was run: as §3
[5] = molecular target: T2, Cholecystokinin receptor type A (Homo sapiens, UniProt P32238); test: Displacement of [125I]CCK8-SO3 from human CCK1 receptor expressed in HEK293 cells; type: cell-based
T2 sequence (P32238 whole entry): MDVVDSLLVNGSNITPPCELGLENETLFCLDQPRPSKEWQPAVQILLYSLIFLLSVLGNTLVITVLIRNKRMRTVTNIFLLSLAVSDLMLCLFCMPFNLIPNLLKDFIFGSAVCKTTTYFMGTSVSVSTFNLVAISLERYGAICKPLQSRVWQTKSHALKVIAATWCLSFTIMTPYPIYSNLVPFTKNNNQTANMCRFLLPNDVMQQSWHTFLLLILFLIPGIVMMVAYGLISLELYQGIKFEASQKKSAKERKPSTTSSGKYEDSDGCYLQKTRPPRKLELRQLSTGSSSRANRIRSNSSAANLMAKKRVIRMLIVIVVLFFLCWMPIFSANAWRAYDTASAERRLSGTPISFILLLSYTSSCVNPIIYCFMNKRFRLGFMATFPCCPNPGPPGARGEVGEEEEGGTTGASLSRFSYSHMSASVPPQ

[6] = molecular target: T3, Mu-type opioid receptor (Rattus norvegicus, UniProt P33535); test: as §2; type: functional, cell-based; how it was run: as §1
[7] = molecular target: T3, Mu-type opioid receptor; test: Displacement of [3H]DAMGO from rat mu opioid receptor expressed in HN9.10 cells; type: cell-based
[8] = molecular target: T1, Delta-type opioid receptor; test: Displacement of [3H]DPDPE from human delta opioid receptor expressed in HN9.10 cells; type: cell-based
[9] = molecular target: T4, Gastrin/cholecystokinin type B receptor (Homo sapiens, UniProt P32239); test: Displacement of [125I]CCK8-SO3 from human CCK2 receptor expressed in HEK293 cells; type: cell-based
T4 sequence (P32239 whole entry): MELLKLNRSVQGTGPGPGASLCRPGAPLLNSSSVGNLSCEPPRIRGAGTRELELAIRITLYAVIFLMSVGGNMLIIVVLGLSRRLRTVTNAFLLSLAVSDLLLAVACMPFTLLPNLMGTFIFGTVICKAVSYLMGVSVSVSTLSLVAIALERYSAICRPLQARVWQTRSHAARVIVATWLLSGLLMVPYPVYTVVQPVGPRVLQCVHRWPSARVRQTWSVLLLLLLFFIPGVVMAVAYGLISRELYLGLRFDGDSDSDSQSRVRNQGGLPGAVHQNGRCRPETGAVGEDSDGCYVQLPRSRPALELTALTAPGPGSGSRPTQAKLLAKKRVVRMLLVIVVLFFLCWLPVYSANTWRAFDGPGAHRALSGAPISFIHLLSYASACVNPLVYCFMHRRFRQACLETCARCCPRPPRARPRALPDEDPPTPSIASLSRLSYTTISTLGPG

[10] = molecular target: T4, Gastrin/cholecystokinin type B receptor; test: Activity at human CCK2 receptor expressed in HEK293 cells assessed as level of [3H]inositol produced relative to control; type: functional, cell-based

T3 sequence (P33535 whole entry): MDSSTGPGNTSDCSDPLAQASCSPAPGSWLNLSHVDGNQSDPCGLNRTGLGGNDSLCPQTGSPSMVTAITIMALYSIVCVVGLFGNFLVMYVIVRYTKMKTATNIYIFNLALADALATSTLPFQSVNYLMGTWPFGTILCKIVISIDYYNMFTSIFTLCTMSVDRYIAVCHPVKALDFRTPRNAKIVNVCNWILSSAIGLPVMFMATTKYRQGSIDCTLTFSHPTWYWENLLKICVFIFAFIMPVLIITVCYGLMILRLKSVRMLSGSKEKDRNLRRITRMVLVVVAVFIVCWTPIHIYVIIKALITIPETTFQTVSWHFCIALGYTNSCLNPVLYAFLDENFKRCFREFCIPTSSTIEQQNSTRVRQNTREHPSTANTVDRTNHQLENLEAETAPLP
Chain of Mu-type opioid receptor (Rattus norvegicus) (P33535 whole entry): as above
T1 sequence (P41143 whole entry): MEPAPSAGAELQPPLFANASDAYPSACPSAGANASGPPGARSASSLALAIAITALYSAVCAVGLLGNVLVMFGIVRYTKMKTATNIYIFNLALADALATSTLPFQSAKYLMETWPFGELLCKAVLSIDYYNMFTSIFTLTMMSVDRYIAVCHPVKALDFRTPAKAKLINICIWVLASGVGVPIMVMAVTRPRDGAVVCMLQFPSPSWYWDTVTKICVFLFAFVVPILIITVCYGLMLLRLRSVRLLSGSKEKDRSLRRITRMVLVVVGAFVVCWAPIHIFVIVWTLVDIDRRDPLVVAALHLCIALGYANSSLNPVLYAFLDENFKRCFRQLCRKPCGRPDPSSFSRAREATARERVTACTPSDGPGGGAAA
Chain of Delta-type opioid receptor (Mus musculus, UniProt P32300) (P32300 whole entry): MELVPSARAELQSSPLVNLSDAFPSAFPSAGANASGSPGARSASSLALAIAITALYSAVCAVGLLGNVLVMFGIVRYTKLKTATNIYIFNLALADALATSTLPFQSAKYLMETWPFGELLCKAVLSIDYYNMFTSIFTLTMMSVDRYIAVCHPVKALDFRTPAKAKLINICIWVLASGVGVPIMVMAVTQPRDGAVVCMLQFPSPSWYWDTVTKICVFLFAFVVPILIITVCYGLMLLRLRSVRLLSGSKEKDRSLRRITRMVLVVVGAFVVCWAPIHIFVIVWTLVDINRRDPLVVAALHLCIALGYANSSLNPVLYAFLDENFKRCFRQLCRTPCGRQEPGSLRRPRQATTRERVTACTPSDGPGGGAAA
Chain of Mu-type opioid receptor (Cavia porcellus, UniProt P97266) (P97266 whole entry): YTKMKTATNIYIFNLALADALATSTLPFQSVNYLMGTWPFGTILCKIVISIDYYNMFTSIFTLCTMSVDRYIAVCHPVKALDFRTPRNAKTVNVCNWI

Row | Structure (SMILES) | Emax [1] [%] | Emax [2] [%] | IC50 [3] [µM] | IC50 [4] [µM] | EC50 [1] [µM] | IC50 [1] [µM] | Ki [5] [µM] | log EC50 [6] | IC50 [7] [µM] | Ki [7] [µM] | IC50 [8] [µM] | Ki [8] [µM] | Ki [9] [µM] | Log IC50 [1] | EC50 [10] [µM] | Log IC50 [10] | Log IC50 ([6]; cho) | also measured
1 | CCCC[C@H](NC(=O)[C@@H](Cc1cc2ccccc2[nH]1)NC(=O)OC(C)(C)C)C(=O)N[C@@H](CC(=O)O)C(=O)N[C@@H](Cc1ccccc1)C(=O)NNC(=O)[C@H](Cc1ccccc1)NC(=O)CNC(=O)[C@@H](C)NC(=O)[C@@H](N)Cc1ccc(O)cc1 | 100 | 170 | – | – | – | – | – | – | – | – | – | – | – | – | – | – | – | –
2 | CCCC[C@@H](NC(=O)[C@H](Cc1cc2ccccc2[nH]1)NC(=O)OC(C)(C)C)C(=O)N[C@H](CC(=O)O)C(=O)N[C@H](Cc1ccccc1)C(=O)NNC(=O)[C@H](Cc1ccccc1)NC(=O)CNC(=O)[C@@H](C)NC(=O)[C@@H](N)Cc1ccc(O)cc1 | 93 | 106 | 0.031 | 0.21 | 0.0084 | 0.00832 | 8.3 | -8.9 | 0.0794 | 0.034 | 0.0162 | 0.0069 | > 10 | – | – | – | – | EC50 [6]: 0.0013 µM
3 | CCCC[C@H](NC(=O)[C@H](N)Cc1c[nH]c2ccccc12)C(=O)N[C@@H](CC(=O)O)C(=O)N[C@@H](Cc1ccccc1)C(=O)NNC(=O)[C@H](Cc1ccccc1)NC(=O)CNC(=O)[C@@H](C)NC(=O)[C@@H](N)Cc1ccc(O)cc1 | – | – | – | – | – | – | – | – | – | 0.0005 | – | – | – | -8.02 | 0.0046 | -8.34 | -8.02 | EC50 ([6]; cho): 0.096 µM
4 | CCCC[C@H](NC(=O)[C@H](N)Cc1cc2ccccc2[nH]1)C(=O)N[C@@H](CC(=O)O)C(=O)N[C@@H](Cc1ccccc1)C(=O)NNC(=O)[C@H](Cc1ccccc1)NC(=O)CNC(=O)[C@@H](C)NC(=O)[C@@H](N)Cc1ccc(O)cc1 | 64 | 82 | – | – | – | – | – | – | – | – | – | – | – | – | – | – | – | –
5 | CCCC[C@@H](NC(=O)[C@@H](CC(=O)O)NC(=O)[C@@H](Cc1ccccc1)NC(=O)OC(C)(C)C)C(=O)N[C@@H](Cc1cc2ccccc2[nH]1)C(=O)NNC(=O)[C@H](Cc1ccccc1)NC(=O)CNC(=O)[C@@H](C)NC(=O)[C@@H](N)Cc1ccc(O)cc1 | 99 | 71 | 0.018 | 0.53 | 0.013 | 0.0123 | 0.13 | -6.76 | 0.132 | 0.056 | 0.00912 | 0.0039 | 1.1 | – | – | – | – | IC50 [5]: 0.132 µM; IC50 [9]: 1.1 µM
6 | CCCC[C@H](NC(=O)[C@@H](Cc1c[nH]c2ccccc12)NC(=O)OC(C)(C)C)C(=O)N[C@@H](CC(=O)O)C(=O)N[C@@H](Cc1ccccc1)C(=O)NNC(=O)[C@H](Cc1ccccc1)NC(=O)CNC(=O)[C@@H](C)NC(=O)[C@@H](N)Cc1ccc(O)cc1 | – | – | – | – | – | – | – | – | – | – | – | – | – | -7.13 | 0.016 | -7.8 | -6.69 | –
